Columns and labels:
[1] = biological target: Opioid receptors; mu & delta (Rattus norvegicus) (UniProt P33533+P33535); test: Ratio of receptor binding inhibitory concentrations against mu and delta opioid receptors from rat brain as IC50 (vs [3H]-DPDPE) / IC50 (vs [3H]naloxone)
In short: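 The ratio is IC50 against [3H]DPDPE (rat brain membranes, 180 min, 25 °C) divided by IC50 against 1 nM [3H]naloxone (120 min, 25 °C). Both assays used Tris-HCl pH 7.4 buffer with MgCl2, BSA and bacitracin, and filtration on PEI-treated GF/B filters.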

[2] = Ratio of receptor binding inhibitory concentrations against somatostatin receptors and mu opioid receptors from rat brain […] / IC50(vs [3H]naloxone)
Mu-type opioid receptor = Mu-type opioid receptor (Rattus norvegicus, UniProt P33535); test: Inhibition of binding of [3H]-naloxone to Opioid receptor mu 1 of rat brain membranes; assay type: cell membranes, Membrane
Mu-type opioid receptor, sequence (P33535 whole entry): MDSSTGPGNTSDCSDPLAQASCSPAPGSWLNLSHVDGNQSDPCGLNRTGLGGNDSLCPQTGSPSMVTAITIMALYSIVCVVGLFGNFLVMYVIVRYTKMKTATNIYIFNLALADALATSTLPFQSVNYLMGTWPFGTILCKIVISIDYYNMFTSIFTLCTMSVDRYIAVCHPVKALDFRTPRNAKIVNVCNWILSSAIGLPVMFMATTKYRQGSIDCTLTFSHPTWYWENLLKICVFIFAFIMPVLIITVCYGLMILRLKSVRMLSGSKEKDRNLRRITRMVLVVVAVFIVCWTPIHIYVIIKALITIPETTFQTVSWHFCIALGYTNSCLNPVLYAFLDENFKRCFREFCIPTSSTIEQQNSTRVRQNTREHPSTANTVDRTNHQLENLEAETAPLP
In short: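 The [3H]naloxone (1 nM) displacement used washed Sprague-Dawley rat brain membranes in 50 mM Tris-HCl pH 7.4 containing MgCl2 5 mM, BSA and bacitracin. Incubation ran 120 min at 25 °C across ≥10 analogue concentrations. Binding was terminated by filtration through GF/B filters soaked in 0.1% polyethylenimine. IC50 is mean ± SD of at least three duplicate runs.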

[3] = biological target: Delta-type opioid receptor (Rattus norvegicus, UniProt P33533); test: Inhibition of [3H]-DPDPE binding to Opioid receptor delta 1 of rat brain membranes; assay type: cell membranes, Membrane
Delta-type opioid receptor, sequence (P33533 whole entry): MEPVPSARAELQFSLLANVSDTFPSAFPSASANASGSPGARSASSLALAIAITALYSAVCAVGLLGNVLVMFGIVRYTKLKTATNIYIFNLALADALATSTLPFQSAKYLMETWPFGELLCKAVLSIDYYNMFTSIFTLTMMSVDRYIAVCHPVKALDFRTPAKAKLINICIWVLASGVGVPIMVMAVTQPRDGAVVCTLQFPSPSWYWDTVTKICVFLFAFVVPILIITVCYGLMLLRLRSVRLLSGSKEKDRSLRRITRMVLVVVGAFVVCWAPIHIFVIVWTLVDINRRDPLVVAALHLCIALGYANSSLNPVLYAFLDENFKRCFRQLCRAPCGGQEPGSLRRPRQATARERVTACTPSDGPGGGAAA
In short: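 Rat brain membranes were prepared as a sucrose homogenate, spun at 1000g, and washed twice in 50 mM Tris-HCl pH 7.4 with 5 mM MgCl2, BSA 2 mg/mL and bacitracin 20 µg/mL. They were incubated with [3H]DPDPE and at least 10 freshly prepared peptide concentrations for 180 min at 25 °C. Bound ligand was separated by rapid filtration on PEI-pretreated GF/B filters.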

Rattus norvegicus = species on record: Rattus norvegicus; test: Compound was evaluated for the inhibition of binding of [125I]CGP23996 to rat brain membranes; parameters: species or system Membrane
In short: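 Whole brains from adult Sprague-Dawley rats (150–200 g) were homogenized 10% w/v in 0.32 M sucrose, spun at 1000g for 10 min, and resuspended in 50 mM Tris-HCl pH 7.4 with 5 mM MgCl2, BSA 2 mg/mL and bacitracin 20 µg/mL (done twice). Membranes were incubated with 0.2 nM [125I]CGP23,996 and ≥10 analogue concentrations for 120 min at 25 °C. Filtration was through 0.1% PEI-treated GF/B filters.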

Opioid receptors; mu & delta (Rattus norvegicus), sequence (P33533 whole entry, looked up): as the sequence (P33533 whole entry) above
Opioid receptors; mu & delta (Rattus norvegicus), sequence (P33535 whole entry, looked up): as the sequence (P33535 whole entry) above

SMILES | Ratio [1] | Ratio [2] | IC50 (Mu-type opioid receptor) [nM] | IC50 [3] [nM] | IC50 (Rattus norvegicus) [nM]
C[C@@H](O)[C@H](NC(=O)[C@@H]1NC(=O)[C@@H]([C@@H](C)O)NC(=O)[C@H](CCCCN)NC(=O)[C@@H](Cc2c[nH]c3ccccc23)NC(=O)[C@H](Cc2ccc(O)cc2)NC(=O)[C@@H](NC(=O)[C@H](N)Cc2ccccc2)CSSC1(C)C)C(N)=O | 2250 | 187 |  |  | 
C[C@@H](O)[C@H](NC(=O)[C@H]1NC(=O)[C@H]([C@@H](C)O)NC(=O)[C@H](CCCCN)NC(=O)[C@@H](Cc2c[nH]c3ccccc23)NC(=O)[C@H](Cc2ccc(O)cc2)NC(=O)[C@@H](NC(=O)[C@H](N)c2ccccc2)CSSC1(C)C)C(N)=O |  |  | 350 | 2800 | 2300
C[C@@H](O)[C@H](NC(=O)[C@H]1CSSC(C)(C)[C@H](NC(=O)[C@H](N)c2ccccc2)C(=O)N[C@@H](Cc2ccccc2)C(=O)N[C@H](Cc2c[nH]c3ccccc23)C(=O)N[C@@H](CCCCN)C(=O)N[C@H]([C@@H](C)O)C(=O)N1)C(=O)O | 15 | 0.45 |  |  | 
C[C@H](N)C(=O)NCC(=O)N[C@H]1CSSC[C@@H](C(=O)O)NC(=O)[C@H](CO)NC(=O)[C@H]([C@@H](C)O)NC(=O)[C@H](Cc2ccccc2)NC(=O)[C@H]([C@@H](C)O)NC(=O)[C@H](CCCCN)NC(=O)[C@H](Cc2c[nH]c3ccccc23)NC(=O)[C@H](Cc2ccccc2)NC(=O)[C@H](Cc2ccccc2)NC(=O)[C@H](CC(N)=O)NC(=O)[C@H](CCCCN)NC1=O |  | 0.0003 |  |  | 
C[C@@H](O)[C@H](NC(=O)[C@@H]1CSSC[C@H](NC(=O)[C@H](N)Cc2ccc(O)cc2)C(=O)N[C@@H](Cc2ccc(O)cc2)C(=O)N[C@H](Cc2c[nH]c3ccccc23)C(=O)N[C@@H](CCCCN)C(=O)N[C@@H]([C@@H](C)O)C(=O)N1)C(=O)O |  |  | 9100 | 27500 | 18500
CC(C)[C@@H]1NC(=O)[C@H](CCCCN)NC(=O)[C@@H](Cc2c[nH]c3ccccc23)NC(=O)[C@H](Cc2ccc(O)cc2)NC(=O)[C@@H](NC(=O)[C@H](N)Cc2ccccc2)CSSC(C)(C)[C@@H](C(=O)NC(C(N)=O)[C@@H](C)O)NC1=O (stereo in doubt) |  |  | 5.5 | 2000 | 
C[C@@H](O)[C@H](NC(=O)[C@@H]1NC(=O)CNC(=O)[C@H](CCCCN)NC(=O)[C@@H](Cc2c[nH]c3ccccc23)NC(=O)[C@H](Cc2ccc(O)cc2)NC(=O)[C@@H](NC(=O)[C@H](N)Cc2ccccc2)CSSC1(C)C)C(N)=O | 110 | 25 |  |  | 
C[C@@H](O)[C@H](NC(=O)[C@@H]1NC(=O)[C@@H]([C@@H](C)O)NC(=O)[C@H](CCCCN)NC(=O)[C@@H](Cc2c[nH]c3ccccc23)NC(=O)[C@H](Cc2ccc(O)cc2)NC(=O)[C@@H](NC(=O)[C@H](N)c2ccccc2)CSSC1(C)C)C(N)=O | 8 | 6.6 |  |  | 
C[C@@H](O)[C@H](NC(=O)[C@H]1NC(=O)[C@H]([C@@H](C)O)NC(=O)[C@H](CCCCN)NC(=O)[C@H](Cc2c[nH]c3ccccc23)NC(=O)[C@H](Cc2ccc(O)cc2)NC(=O)[C@@H](NC(=O)[C@H](N)Cc2ccccc2)CSSC1(C)C)C(N)=O |  |  | 1350 | > 70000 | 740
C[C@@H](O)[C@H](NC(=O)[C@@H]1CSSC(C)(C)[C@H](NC(=O)[C@H](N)c2ccccc2)C(=O)N[C@@H](Cc2ccccc2)C(=O)N[C@H](Cc2c[nH]c3ccccc23)C(=O)N[C@@H](CCCCN)C(=O)N[C@@H]([C@@H](C)O)C(=O)N1)C(=O)O |  |  | 2100 | 32000 | 947
C[C@@H](O)[C@H](NC(=O)[C@H]1NC(=O)[C@H]([C@@H](C)O)NC(=O)[C@H](CCCCN)NC(=O)[C@@H](Cc2c[nH]c3ccccc23)NC(=O)[C@H](Cc2ccc(O)cc2)NC(=O)[C@@H](NC(=O)[C@H](N)Cc2ccccc2)CSSC1(C)C)C(N)=O |  |  | 3.7 | 8400 | 690
C[C@@H](O)[C@H](NC(=O)[C@H]1CSSC[C@H](NC(=O)[C@H](N)Cc2ccc(O)cc2)C(=O)N[C@@H](Cc2ccc(O)cc2)C(=O)N[C@H](Cc2c[nH]c3ccccc23)C(=O)N[C@@H](CCCCN)C(=O)N[C@H]([C@@H](C)O)C(=O)N1)C(=O)O | 3 | 2 |  |  | 
C[C@@H](O)[C@H](NC(=O)[C@H]1NC(=O)[C@H]([C@@H](C)O)NC(=O)[C@H](CCCN)NC(=O)[C@@H](Cc2c[nH]c3ccccc23)NC(=O)[C@H](Cc2ccc(O)cc2)NC(=O)[C@@H](NC(=O)[C@H](N)Cc2ccccc2)CSSC1(C)C)C(N)=O |  |  |  | 13500 | 24300
CC(C)[C@H]1NC(=O)[C@H](CCCCN)NC(=O)[C@@H]([C@@H](C)O)NC(=O)[C@H](Cc2ccc(O)cc2)NC(=O)[C@@H](NC(=O)[C@H](N)Cc2ccccc2)CSSC(C)(C)[C@H](C(=O)N[C@H](C(N)=O)[C@@H](C)O)NC1=O | 360 |  |  |  | 
C[C@@H](O)[C@H](NC(=O)[C@H]1NC(=O)[C@H]([C@@H](C)O)NC(=O)[C@H](CCCN=C(N)N)NC(=O)[C@@H](Cc2c[nH]c3ccccc23)NC(=O)[C@H](Cc2ccc(O)cc2)NC(=O)[C@@H](NC(=O)[C@H](N)Cc2ccccc2)CSSC1(C)C)C(N)=O |  |  | 3.5 | 4500 | 14300
CCCC[C@@H]1NC(=O)[C@@H](Cc2c[nH]c3ccccc23)NC(=O)[C@H](Cc2ccc(O)cc2)NC(=O)[C@@H](NC(=O)[C@H](N)Cc2ccccc2)CSSC(C)(C)[C@@H](C(=O)N[C@H](C(N)=O)[C@@H](C)O)NC(=O)[C@H]([C@@H](C)O)NC1=O |  |  | 9.6 | 5600 | 
C[C@@H](O)[C@H](NC(=O)[C@@H]1NC(=O)[C@@H]([C@@H](C)O)NC(=O)[C@H](CCCN=C(N)N)NC(=O)[C@@H](Cc2c[nH]c3ccccc23)NC(=O)[C@H](Cc2ccc(O)cc2)NC(=O)[C@@H](NC(=O)[C@H](N)Cc2ccccc2)CSSC1(C)C)C(N)=O | 1300 | 4090 |  |  | 
CCCC[C@@H]1NC(=O)[C@@H](Cc2c[nH]c3ccccc23)NC(=O)[C@H](Cc2ccc(O)cc2)NC(=O)[C@@H](NC(=O)[C@H](N)Cc2ccccc2)CSSC(C)(C)[C@H](C(=O)N[C@H](C(N)=O)[C@@H](C)O)NC(=O)[C@@H]([C@@H](C)O)NC1=O | 580 |  |  |  | 
C[C@@H](O)[C@H](NC(=O)[C@H]1NC(=O)CNC(=O)[C@H](CCCCN)NC(=O)[C@@H](Cc2c[nH]c3ccccc23)NC(=O)[C@H](Cc2ccc(O)cc2)NC(=O)[C@@H](NC(=O)[C@H](N)Cc2ccccc2)CSSC1(C)C)C(N)=O |  |  | 539 | 58000 | 13300
C[C@@H](O)[C@H](NC(=O)[C@@H]1NC(=O)[C@@H]([C@@H](C)O)NC(=O)[C@H](CCCCN)NC(=O)[C@H](Cc2c[nH]c3ccccc23)NC(=O)[C@H](Cc2ccc(O)cc2)NC(=O)[C@@H](NC(=O)[C@H](N)Cc2ccccc2)CSSC1(C)C)C(N)=O | > 52 | 0.55 |  |  | 
